hERG protect = hERG rescue from dofetilide block, primary screen, cell-based, CHO-hERG, FluxOR thallium flux, dofetilide IC70; Voltage-gated inwardly rectifying potassium channel KCNH2 (Homo sapiens), Q12809; dofetilide IC70 present; activation (rescue from dofetilide block), less the hit threshold, % at 10 µM; 0.51% of 310,000 active; AID 1511, 2009;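 active means activation above the mean of controls blocked by dofetilide plus 5 SD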;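 further: thallium influx through hERG after potassium depolarization seen as dye fluorescence rise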
Target sequence (Q12809 whole entry, looked up): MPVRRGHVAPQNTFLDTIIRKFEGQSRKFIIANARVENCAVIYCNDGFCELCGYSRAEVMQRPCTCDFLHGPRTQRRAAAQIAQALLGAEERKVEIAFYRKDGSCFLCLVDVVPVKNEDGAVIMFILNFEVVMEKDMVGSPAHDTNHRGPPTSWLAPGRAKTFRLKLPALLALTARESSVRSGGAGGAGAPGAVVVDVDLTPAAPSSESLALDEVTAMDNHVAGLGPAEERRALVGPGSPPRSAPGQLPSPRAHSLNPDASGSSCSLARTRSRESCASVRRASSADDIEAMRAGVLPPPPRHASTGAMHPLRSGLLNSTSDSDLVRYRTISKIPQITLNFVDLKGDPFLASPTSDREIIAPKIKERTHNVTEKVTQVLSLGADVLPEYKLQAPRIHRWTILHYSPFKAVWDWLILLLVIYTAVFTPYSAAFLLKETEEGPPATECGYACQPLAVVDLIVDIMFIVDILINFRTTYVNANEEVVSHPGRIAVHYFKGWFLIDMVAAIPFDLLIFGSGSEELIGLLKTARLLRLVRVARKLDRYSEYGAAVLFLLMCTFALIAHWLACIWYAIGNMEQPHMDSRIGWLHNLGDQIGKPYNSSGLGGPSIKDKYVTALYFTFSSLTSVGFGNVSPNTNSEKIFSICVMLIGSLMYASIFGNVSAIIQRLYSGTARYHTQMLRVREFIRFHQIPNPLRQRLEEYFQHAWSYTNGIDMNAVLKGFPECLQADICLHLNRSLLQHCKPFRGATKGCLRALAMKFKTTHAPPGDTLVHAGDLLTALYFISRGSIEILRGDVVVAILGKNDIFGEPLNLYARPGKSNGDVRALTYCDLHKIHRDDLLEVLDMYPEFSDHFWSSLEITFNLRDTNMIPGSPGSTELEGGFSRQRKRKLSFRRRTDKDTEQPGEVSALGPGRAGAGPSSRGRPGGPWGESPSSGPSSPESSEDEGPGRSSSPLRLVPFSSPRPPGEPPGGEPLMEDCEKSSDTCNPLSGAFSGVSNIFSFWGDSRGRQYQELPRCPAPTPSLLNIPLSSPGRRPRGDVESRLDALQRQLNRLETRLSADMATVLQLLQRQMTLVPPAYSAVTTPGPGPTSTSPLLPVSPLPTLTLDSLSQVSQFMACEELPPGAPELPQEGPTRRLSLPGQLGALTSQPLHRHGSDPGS
KCNQ1 act = potentiators or activators of KCNQ1 channel, primary screen, cell-based, thallium flux, high-throughput; Potassium voltage-gated channel subfamily KQT member 1 (Homo sapiens), P51787; CHO-K1 KCNQ1, thallium flux FluxOR fluorescence; stronger effect = higher value; B-score at 10 µM; 0.35% of 310,000 active; AID 2648, 2010;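 active means fluorescence ratio B-score, a plate-corrected score, at least three library SD, with initial intensity B-score within 5 SD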
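Schedule – 37 °C overnight plating, 90-min dark dye load, 20-min compound pretreatment · System – stable KCNQ1 CHO-K1 line · Probe or stimulus – thallium- and potassium-containing depolarizing buffer · Measured by – kinetic FluxOR fluorescence, 10 s baseline plus 110 s post-stimulus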
Kir21 block = inhibitors of mouse Kir2.1 inward-rectifier potassium channel | AID 1672, 2009 | B-score at 10 µM | HEK293-Kir2.1, FluxOR thallium flux fluorescence; stronger effect = lower value | 0.85% of 310,000 active;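 active means fluorescence ratio B-score at or below minus 3 SD of library scores, with starting-brightness B-score within 2 SD, cut at about -4.2 in these data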;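 further: channel flux triggered by added potassium and thallium sulfate stimulus; B-score of peak minus minimum fluorescence over baseline after thallium stimulus; more negative B-score means stronger Kir2.1 block with less thallium influx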
KCNK9 inh = KCNK9 potassium channel inhibitors, primary screen, HEK293 cells, thallium flux; 1.2% of 310,000 active; FluxOR thallium flux fluorescence; stronger effect = lower value; Potassium channel subfamily K member 9 (Homo sapiens), Q9NPC2; AID 488922, 2010; B-score at 10 µM;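 active means ratio B-score over 3 SD below the library mean, with starting fluorescence within 5 SD of its mean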;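 further: negative B-score means less thallium flux so channel inhibition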
KCNQ1 inh = inhibitors of human KCNQ1 channel, primary screen, cell-based, thallium flux, high-throughput; 1.3% of 310,000 active; Potassium voltage-gated channel subfamily KQT member 1 (Homo sapiens), P51787; B-score at 10 µM; CHO-K1 KCNQ1, FluxOR thallium flux fluorescence; stronger effect = higher value; AID 2642, 2010;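 active means compounds whose thallium flux B-score, printed positive for inhibition, exceeds three library SD while starting fluorescence stays within three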;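 further: channel opened by potassium depolarization with thallium stimulus after 20 min compound exposure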
KCNK3 inh = human KCNK3 channel inhibitors, primary screen, CHO cells, FluxOR thallium flux, B-score; FluxOR fluorescence; stronger effect = lower value; Potassium channel subfamily K member 3 (Homo sapiens), O14649; B-score at 10 µM; 0.84% of 340,000 active; AID 602410, 2012;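 active means B-score under library mean minus 4 SD, starting fluorescence ratio at most library mean plus 5 SD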;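 further: more negative B-score means stronger inhibition of thallium flux through KCNK3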
KCNK9 inh conf = KCNK9 potassium channel inhibitors, confirmation, HEK293 cells, thallium flux, duplicate; shares compounds with KCNK9 inh; FluxOR thallium flux fluorescence; inhibition, % at 10 µM; 43% of 4,900 active;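 active means thallium signal inhibited by more than 5 SD of the compound-free buffer control wells, on both duplicate plates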
Kir21 sel = mouse Kir2.1 channel inhibition, confirmation, selectivity assay for KCNK9 modulator project, cell-based, HEK293, thallium flux; Kir2.1 cells, FluxOR thallium flux fluorescence; inhibition, % at 10 µM; shares compounds with KCNK9 inh; 4% of 4,900 active;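 active means thallium signal drop more than 5 SD beyond the mean of the no-compound control wells, seen in both duplicate plates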;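 further: signal is fluorescence rise after thallium addition divided by baseline fluorescence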
KCNK9 uninduced = thallium flux in non-induced HEK293 cells, confirmation, counter-screen for KCNK9 inhibitor project, cell-based, second counter screen, non-induced KCNK9-HEK293; AID 492997, 2010; shares compounds with KCNK9 inh; 40% of 4,900 active; inhibition, % at 10 µM; FluxOR thallium flux;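 active means thallium signal drop beyond 5 SD of the untreated control mean, on both duplicate plates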
Hits are given with their value; 0 = inactive; - = not tested or not shown. Compounds with a hit are over-represented: about 3.7% of the library has one in this group of screens.

SMILES	hERG protect	KCNQ1 act	Kir21 block	KCNK9 inh	KCNQ1 inh	KCNK3 inh	KCNK9 inh conf	Kir21 sel	KCNK9 uninduced
Cc1cc(OCc2cc(C(=O)N(C)CCOc3ccccc3)no2)cc(C)c1Cl	0	0	0	0	0	0	0	0	0
CN(C)CCCN(C(=O)c1ccc2c(c1)OCCO2)c1nc2cc3c(cc2s1)OCO3	0	0	0	0	0	0	-	-	-
CCOc1ccc(CSC(=N)N)cc1Cl	0	0	0	0	0	0	-	-	-
CCCCCCCn1c2c(c(=N)c3c1CCC3)CCCC2	0	0	-6.47	-9.85	6	0	69.5%	77.5%	36.5%
CC1CCN(C(=O)c2ccc(NS(=O)(=O)c3ccc4[nH]c(=O)[nH]c4c3)cc2)CC1	0	0	0	0	0	0	-	-	-
CC1CC(C)CN(C(=O)CSc2nc(Cc3cccs3)nc3ccccc23)C1 (centres undefined)	0	0	0	0	0	0	0	0	24%
O=C(Oc1ccccc1)c1cccc2cccc(C(=O)Oc3ccccc3)c12	0	0	0	-9.2	0	0	42%	0	26%
CCc1ccc(C(=O)CCC(=O)Nc2ccc(OC)c(S(=O)(=O)N3CCCCC3)c2)cc1	-	-	-	-	-	0	-	-	-
CNC(=S)Nc1ccc(C)cc1	0	0	0	0	0	0	-	-	-
COc1cc(Cl)ccc1OCc1cc(C(=O)N2C[C@]3(C)C[C@H]2CC(C)(C)C3)no1	0	0	0	0	0	0	0	0	0
CCc1nc(Sc2nnnn2-c2ccccc2)c2c3c(sc2n1)CCCC3	0	0	0	0	0	0	0	0	0
Fc1ccc(Sc2nc(-c3ccccc3)nnc2C(F)(F)F)cc1	0	0	0	0	0	0	0	0	0
N#CC1=C2SCN(c3ccccc3)CN2C(=O)CC1c1c(Cl)cccc1Cl (centres undefined)	0	0	0	0	0	0	0	0	0
CCCCCCCCCCCCN1[C@@H](CC(=O)O)c2cc(F)ccc2S1(=O)=O	0	0	0	0	0	0	0	0	0
Cc1cc(C)c(C(=O)C(C)OC(=O)c2ccc(Cl)nc2)cc1C (centres undefined)	0	0	0	0	0	0	0	0	0
CCNC(=S)NNC(=O)c1cc(-c2cccnc2)nc2ccccc12	0	0	0	0	0	0	-	-	-
COc1ccc(NS(=O)(=O)c2ccc3nc(COc4cccc5ccccc45)[nH]c3c2)cc1	0	0	0	0	0	0	0	0	0
CC(C)(C)OC(=O)[C@H](Cc1ccccc1)NC(=O)c1nc[nH]c1C(=O)N1CCc2ccccc2C1	0	0	0	0	0	0	0	0	0
COc1ccc(C)cc1NC(=O)CC(O)(C(F)(F)F)C(F)(F)F	0	0	0	-9.61	0	0	0	0	0
c1ccc2c(c1)oc1c(N3CCOCC3)ncnc12	0	0	0	0	0	0	-	-	-
COC(=O)c1ccc(Nc2c([N+](=O)[O-])c(=O)oc3ccccc23)cc1	0	0	0	0	0	0	-	-	-
Cc1ccc(NCc2nnc(SCc3ccc(C#N)cc3)n2Cc2ccco2)c(C)c1	0	0	0	-19	0	0	66%	0	36%
O=C(CSCC(=O)N1CCCCC1)Nc1nc(-c2ccc(Cl)s2)cs1	0	0	0	0	0	0	0	0	0
COc1ccc(-c2n[nH]c3c2CN(C(=O)c2ccccc2)CC3)cc1	0	0	0	0	0	0	0	0	0

Source: PubChem
